Measurements as given in ChEMBL document CHEMBL4385662, “Anti-tubercular activity of novel 4-anilinoquinolines and 4-anilinoquinazolines” (Bioorg Med Chem Lett, 2019).
The source made the active and inactive calls. The calls are words filed in the database; no cut-off is given here.

Legend:
[1] = test system: Mycobacterium tuberculosis; test: Anti-tubercular activity against Mycobacterium tuberculosis H37Rv expressing LuxABCDE assessed as relative luminescence by measuring ratio of RLU (test compound)/RLU(no compound) at 10 uM by luminescence based assay; assay type: functional
[2] = test system: Mycobacterium tuberculosis; test: Anti-tubercular activity against Mycobacterium tuberculosis H37Rv expressing LuxABCDE assessed as luminescence signal at 1.3 uM by luminescence based assay relative to untreated control; assay type: functional
[3] = test system: Mycobacterium tuberculosis; test: Anti-tubercular activity against Mycobacterium tuberculosis H37Rv expressing LuxABCDE assessed as relative luminescence by measuring ratio of RLU (test compound)/RLU(no compound) at 20 uM by luminescence based assay; assay type: functional
[4] = test system: Mycobacterium tuberculosis; test: Anti-tubercular activity against Mycobacterium tuberculosis H37Rv expressing LuxABCDE assessed as luminescence signal at 2.5 uM by luminescence based assay relative to untreated control; assay type: functional
cells = assay type: ADME, cell-based; conditions: Homo sapiens, WS1, 48 h
[5] = test system: Mycobacterium tuberculosis; test: Anti-tubercular activity against Mycobacterium tuberculosis H37Rv expressing LuxABCDE assessed as relative luminescence by measuring ratio of RLU (test compound)/RLU(no compound) at 5 uM by luminescence based assay; assay type: functional
[6] = test system: Mycobacterium tuberculosis; test: Anti-tubercular activity against Mycobacterium tuberculosis H37Rv expressing LuxABCDE assessed as relative luminescence by measuring ratio of RLU (test compound)/RLU(no compound) at 1.25 uM by luminescence based assay; assay type: functional
[7] = test system: Mycobacterium tuberculosis; test: Anti-tubercular activity against Mycobacterium tuberculosis H37Rv expressing LuxABCDE assessed as relative luminescence by measuring ratio of RLU (test compound)/RLU(no compound) at 2.5 uM by luminescence based assay; assay type: functional
[8] = test system: Mycobacterium tuberculosis; test: Anti-tubercular activity against Mycobacterium tuberculosis H37Rv expressing LuxABCDE assessed as relative luminescence by measuring ratio of RLU (test compound)/RLU(no compound) at 0.625 uM by luminescence based assay; assay type: functional, organism-based
[9] = test system: Mycobacterium tuberculosis; test: Anti-tubercular activity against Mycobacterium tuberculosis H37Rv expressing LuxABCDE assessed as reduction in microbial growth by luminescence based assay; assay type: functional
In short: (§1)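 Growth inhibition was assessed by two assays. […] Values are the mean of 3 biological replicates with standard deviation.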

[10] = test system: Mycobacterium tuberculosis; test: Anti-tubercular activity against Mycobacterium tuberculosis H37Rv expressing LuxABCDE assessed as reduction in microbial growth at 5 uM by luminescence based assay relative to control; assay type: functional; conditions: read-out: GI; in short: as §1
[11] = test system: Mycobacterium tuberculosis; test: Anti-tubercular activity against Mycobacterium tuberculosis H37Rv expressing LuxABCDE assessed as reduction in microbial growth at 20 uM by luminescence based assay relative to control; assay type: functional; conditions: read-out: GI; in short: as §1
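Wherever IC50 is given: cell viability loss read out with alamar blue dye, IC50 being the concentration cutting viability by half.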

Compound	Ratio [1]	Activity [2] [%]	Ratio [3]	Activity [4] [%]	IC50 (cells) [µM]	Ratio [5]	Ratio [6]	Ratio [7]	Activity [8]	MIC90 [9] [µM]	inhibition of growth at 5 µM [10] [%]	inhibition of growth at 20 µM [11] [%]
COc1cc(Nc2ncnc3ccc(C(F)(F)F)cc23)cc(OC)c1OC	1.12	>95	1.06	>95	> 100	1.25						
COc1cc2ncc(C#N)c(Nc3cccc(Br)c3)c2cc1OC	0.56	>95	0.37	>95	11	0.88						
Oc1ccc2ncnc(Nc3ccc(OCc4ccccc4)cc3)c2c1	0.9		0.8		26	0.96	0.95	0.94	inactive			
COc1cc2ncnc(Nc3ccc(F)c(Cl)c3)c2cc1OCCCN1CCOCC1									inactive			
COc1cc2nccc(Nc3ccc(OCc4cccc(F)c4)c(Cl)c3)c2cc1OC	0.22	>95	0.1	>95	11	0.78						
COc1cc2ncnc(Nc3ccc(OCc4ccccc4)cc3)c2cc1OC	0.77		0.6		> 100	0.83	1.04	1.04	inactive			
C#Cc1cccc(Nc2c(C#N)cnc3cc(OC)c(OC)cc23)c1	1.03	>95	0.98	>95	> 100	1.08						
COc1cc(Nc2ccnc3ccc(C(F)(F)F)cc23)cc(OC)c1OC	1.14	>95	1.21	>95	> 100	1.23						
Oc1cc2ncnc(Nc3ccc(OCc4ccc(F)cc4)cc3)c2cc1O	0.89		0.76		> 100	1	1.04	1.14	inactive			
C#Cc1cccc(Nc2ccnc3cc(OC)c(OC)cc23)c1	0.89	>95	0.67	>95	> 100	1.02						
COc1cc2nccc(Nc3cccc(Br)c3)c2cc1OC	0.9	>95	0.6	>95	9.6	1.03						
C#Cc1cccc(Nc2ncnc3cc(OC)c(OC)cc23)c1	0.83	>95	0.69	>95	> 100	0.93						
COc1cc2ncnc(Nc3cc(OC)c(OC)c(OC)c3)c2cc1OC	1.01	>95	0.94	>95	> 100	1.03						
C#Cc1cccc(Nc2ncnc3cc(OCCOC)c(OCCOC)cc23)c1									inactive			
Oc1ccc2c(Nc3ccc(OCc4ccc(F)cc4)cc3)ncnc2c1	0.89		0.83		> 100	0.9	0.94	1.01	inactive			
Oc1ccc2ncnc(Nc3ccc(OCc4cccc(F)c4)cc3)c2c1	0.39		0.25		12	0.49	0.76	0.64	inactive			
Oc1cc2ncnc(Nc3ccc(OCc4ccccc4)cc3)c2cc1O	0.76		0.69		8.8	0.91	0.95	0.93	inactive			
COc1cc2ncnc(Nc3ccc(OCc4cccc(F)c4)c(Cl)c3)c2cc1OC	0.74	>95	0.8	>95	1.1	0.92						
Oc1ccc2ncnc(Nc3ccc(OCc4ccccc4F)cc3)c2c1	0.46		0.28		28	0.63	0.89	0.82	inactive			

Compound	Ratio [1]	Activity [2] [%]	Ratio [3]	Activity [4] [%]	IC50 (cells) [µM]	Ratio [5]	Ratio [6]	Ratio [7]	Activity [8]	MIC90 [9] [µM]	inhibition of growth at 5 µM [10] [%]	inhibition of growth at 20 µM [11] [%]
COc1cc2nccc(Nc3ccc(NC(=O)c4ccc(C)cc4)c(O)c3)c2cc1OC	1.05		0.45		16	1.13	1.14	1.09				
COc1cc2ncnc(Nc3cccc(Br)c3)c2cc1OC	0.71	>95	0.65	>95	3.9	0.98						
COCCOc1cc2ncnc(Nc3cc(OC)c(OC)c(OC)c3)c2cc1OCCOC	0.96	>95	0.87	>95	> 100	1.02						
COc1ccc2ncnc(Nc3ccc(OCc4ccccc4)cc3)c2c1	0.83		0.62		> 100	0.89	1.04	1.07	inactive			
COc1cc2nccc(Nc3ccc(NC(=O)c4ccc(C(C)(C)C)cc4)c(O)c3)c2cc1OC	0.72		0.25		2.6	1.06	1.1	1.12				
COc1ccc2nccc(Nc3ccc(NC(=O)c4ccc(C)cc4)c(O)c3)c2c1	1.28		0.95		10	1.14	1.11	1.17				
CS(=O)(=O)CCNCc1ccc(-c2ccc3ncnc(Nc4ccc(OCc5cccc(F)c5)c(Cl)c4)c3c2)o1 [LAPATINIB]	0.17		0.08		13	0.74	0.99	0.9	inactive			
Oc1ccc2ncnc(Nc3ccc(OCc4ccc(F)cc4)cc3)c2c1	0.44		0.32		> 100	0.64	0.86	0.76	inactive			
Oc1ccc2nccc(Nc3ccc(OCc4ccccc4)cc3)c2c1	0.42		0.37		2.5	0.66	0.95	0.86	inactive			
COc1cc(Nc2ccnc3ccc(Br)cc23)cc(OC)c1OC	1.41	>95	1.28	>95	> 100	1.35						
COc1ccc2c(Nc3ccc(NC(=O)c4ccc(C)cc4)c(O)c3)ccnc2c1	1.11		0.96		4.7	1.09	1.13	1.11				
COc1cc2ncc(C#N)c(Nc3cc(OC)c(OC)c(OC)c3)c2cc1OC	1.01	>95	0.97	>95	> 100	1.03						
COc1ccc2c(Nc3ccc(OCc4ccccc4)cc3)ncnc2c1	0.87		0.64		> 100	0.99	1.05	1.12	inactive			
COc1cc2nccc(Nc3ccc(NC(C)=O)cc3)c2cc1OC	1.07		1.02		9.7	1.11	1.21	1.1				
C#Cc1cccc(Nc2ccnc3cc(OCCOC)c(OCCOC)cc23)c1	0.79	>95	0.58	>95	> 100	0.88						
Oc1ccc2c(Nc3ccc(OCc4ccccc4)cc3)ncnc2c1	0.88		0.89		> 100	0.89	0.9	0.9	inactive			
COc1cc2nccc(Nc3cc(OC)c(OC)c(OC)c3)c2cc1OC	1.11	>95	1.06	>95	> 100	1.26						
COc1cc2nccc(Nc3ccc(OCc4ccc(C)cc4)cc3)c2cc1OC	0.08		0.09		5.4	0.1	0.43	0.17		0.63 to 1.25	98	98
